Experiment [1] relates to Planktothrix agardhii. Put plainly: Antialgal activity against Planktothrix agardhii assessed as lowest observed effect concentration measured for 4 days. The format is functional. In a few lines:
(§1)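 Cyanobacteria (O. perornata, O. agardhii, Pseudanabaena LW397) and the green alga S. capricornutum were each maintained in continuous steady-state culture. Compound in dichloromethane was dried in quartz 96-well plates, then 200 µL culture was added. Final concentrations were 0.1, 1.0, 10.0 and 100.0 µM, in triplicate, and experiments were repeated. Plates were held at 29 °C under continuous light, and A650 was read every 24 h for 4 days. LOEC, LCIC and 96-h IC50 were taken from mean absorbance graphs.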

Experiment [2] concerns Planktothrix perornata. Briefly: Antialgal activity against Oscillatoria perornata assessed as inhibition measured for 96 hr. The format is functional, organism-based. An outline of the steps: as §1
The test system of experiment [3] is Planktothrix perornata. Put plainly: Antialgal activity against Oscillatoria perornata assessed as lowest observed effect concentration measured for 4 days. The format is functional. An outline of the steps: as §1
Experiment [4] deals with Planktothrix perornata. Put plainly: Antialgal activity against Oscillatoria perornata assessed as lowest complete inhibition concentration measured for 4 daysos. Type of experiment: functional. In a few lines:
as §1

The subject of experiment [5] is Phomopsis obscurans. Briefly: Antifungal activity against Phomopsis obscurans assessed as growth inhibition at 50 uM measured at 120 hr by 96-well microtiter assay. The format is functional. The conditions noted are these: Paraphomopsis obscurans. An outline of the steps:
(§2)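 Filamentous-fungus broth microdilution in 96 wells, adapted from NCCLS M27A, with benomyl, azoxystrobin and captan as standards. Conidia came from 7–10-day PDA cultures, were filtered and set to 1.0 × 10^6 conidia/mL by A625 standard curve. Compounds were tested at 50.0, 100.0 and 150.0 µM. Growth was read as A620 at 0, 24, 48 and 72 h, plus 120 h for Phomopsis species. Percent inhibition was pooled from two experiments.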

The next experiment has as its system Botrytis cinerea. Briefly: Antifungal activity against Botryotinia fuckeliana assessed as growth inhibition at 50 to 150 uM measured up to 72 hr by 96-well microtiter assay. Type of experiment: functional, organism-based. In a few lines:
as §2

A further experiment deals with Colletotrichum acutatum. Briefly: Antifungal activity against Colletotrichum acutatum assessed as growth inhibition at 50 to 150 uM measured up to 72 hr by 96-well microtiter assay. The format is functional, organism-based. An outline of the steps:
as §2

Experiment [6] relates to Colletotrichum gloeosporioides. Put plainly: Antifungal activity against Colletotrichum gloeosporioides assessed as growth inhibition at 50 to 150 uM measured up to 72 hr by 96-well microtiter assay. The format is functional, organism-based. In a few lines:
as §2

A further experiment concerns Diaporthe ampelina. Put plainly: Antifungal activity against Diaporthe ampelina assessed as growth inhibition at 50 to 150 uM measured up to 120 hr by 96-well microtiter assay. Type of experiment: functional, organism-based. In a few lines: as §2
A further experiment has as its system Colletotrichum fragariae. Briefly: Antifungal activity against Colletotrichum fragariae assessed as growth inhibition at 50 to 150 uM measured up to 72 hr by 96-well microtiter assay. The format is functional, organism-based. In a few lines:
as §2

Experiment [7] deals with Phomopsis obscurans. Put plainly: Antifungal activity against Phomopsis obscurans assessed as growth inhibition at 50 to 150 uM measured up to 120 hr by 96-well microtiter assay. The format is functional, organism-based. The conditions noted are these: Paraphomopsis obscurans. An outline of the steps: as §2
A further experiment deals with Fusarium oxysporum. Briefly: Antifungal activity against Fusarium oxysporum assessed as growth inhibition at 50 to 150 uM measured up to 72 hr by 96-well microtiter assay. Type of experiment: functional, organism-based. In a few lines:
as §2

Experiment [8] concerns Selenastrum capricornutum. Put plainly: Antialgal activity against Selenastrum capricornutum assessed as inhibition measured for 96 hr. The format is functional, organism-based. An outline of the steps:
as §1

The test system of experiment [9] is Selenastrum capricornutum. Put plainly: Antialgal activity against Selenastrum capricornutum assessed as lowest complete inhibition concentration measured for 4 days. The format is functional. In a few lines: as §1
Experiment [10] deals with Selenastrum capricornutum. Put plainly: Antialgal activity against Selenastrum capricornutum assessed as lowest observed effect concentration measured for 4 days. The format is functional. In a few lines:
as §1

Experiment [11] concerns Pseudanabaena sp. Put plainly: Antialgal activity against Pseudanabaena sp. LW397 assessed as inhibition measured for 96 hr. The format is functional, organism-based. To be noted: LW397, 96 h. An outline of the steps: as §1
For experiment [12], the system named is Pseudanabaena sp. Put plainly: Antialgal activity against Pseudanabaena sp. LW397 assessed as lowest complete inhibition concentration measured for 4 days. Type of experiment: functional. An outline of the steps:
as §1

Experiment [13] concerns Pseudanabaena sp. Put plainly: Antialgal activity against Pseudanabaena sp. LW397 assessed as lowest observed effect concentration measured for 4 days. The format is functional. An outline of the steps: as §1
In experiment [14] the test system is Planktothrix agardhii. Briefly: Antialgal activity against Planktothrix agardhii assessed as lowest complete inhibition concentration measured for 4 days. Type of experiment: functional. An outline of the steps:
as §1

For experiment [15], the system named is Phomopsis obscurans. Put plainly: Antifungal activity against Phomopsis obscurans assessed as growth inhibition at 50 uM measured at 120 hr by 96-well microtiter assay. To be noted: Paraphomopsis obscurans.
Experiment [16] concerns Colletotrichum gloeosporioides. Briefly: Antifungal activity against Colletotrichum gloeosporioides assessed as growth inhibition at 150 µM measured at 72 hr by 96-well microtiter assay.
Experiment [17] concerns Colletotrichum gloeosporioides. Put plainly: Antifungal activity against Colletotrichum gloeosporioides assessed as growth inhibition at 150 µM measured at 48 hr by 96-well microtiter assay.

Active and inactive are the calls of the source. The rule behind the calls is not given here.

One may read the IC50 as the point on the concentration scale where inhibition reaches its midpoint. For orientation: inhibition means the relative decrease from the control value, in per cent. In the case of `COc1ccc2[nH]c(=O)c3c(c2c1)OC(C)(C)C=C3` [HAPLAMINE], the Activity in the experiment with Planktothrix agardhii [1] is greater than 100 µM; with Planktothrix perornata [3], 1 µM; in the experiment with Planktothrix perornata [4] it was 10 µM; in experiment [9], 100 µM; in experiment [10] it was 10 µM; with Pseudanabaena sp. [12] it was 100 µM. The figures for the Activity in the experiment on Pseudanabaena sp. [13] and in the experiment on Planktothrix agardhii [14] were 1 µM and greater than 100 µM, respectively. Moreover, the values for the IC50 (in the experiment with Planktothrix perornata [2]; in [8]; in the experiment with Pseudanabaena sp. [11]) were 1.8 µM, 15.9 µM and 2000 nM, respectively. Besides, the inhibition at 50 µM with Phomopsis obscurans [5] and in the experiment on Phomopsis obscurans [15] was greater than 80% throughout. For the same compound, the “growth inhibition (GI)” value (in the experiment with Botrytis cinerea; with Colletotrichum acutatum; in experiment [6]; with Diaporthe ampelina; in the experiment on Colletotrichum fragariae; in the experiment on Phomopsis obscurans [7]) was “Active” each time. In the experiment with Fusarium oxysporum, the “growth inhibition (GI)” value is “Active”.

On to `CC1(C)C=Cc2c(O)nc3ccccc3c2O1` [FLINDERSINE], for which the Activity in the experiment on Planktothrix agardhii [1] was greater than 100 µM; in the experiment with Planktothrix perornata [3], 10 µM; in the experiment on Planktothrix perornata [4], 100 µM; in experiment [9], 100 µM; in [10] it was 10 µM; with Pseudanabaena sp. [12] it was greater than 100 µM. Besides, the Activity in the experiment on Pseudanabaena sp. [13] and in the experiment on Planktothrix agardhii [14] was greater than 100 µM throughout. In addition, the results for the IC50 (in the experiment on Planktothrix perornata [2]; in experiment [8]) were 15.9 µM and 17.8 µM, respectively. The inhibition at 50 µM in the experiment with Phomopsis obscurans [5] and with Phomopsis obscurans [15] was greater than 80% each time. Moreover, the “growth inhibition (GI)” value (with Colletotrichum acutatum; in [6]; in the experiment on Diaporthe ampelina; with Colletotrichum fragariae; in the experiment on Phomopsis obscurans [7]; in the experiment on Fusarium oxysporum) was “Active” in each case. For the same compound, the “inhibition (INH)” value was less than 40% in experiment [16] and greater than 65% in experiment [17].

For `COc1c2ccoc2nc2c(OC)c(OCC3OC3(C)C)ccc12` (centres undefined) [ANHYDROEVOXINE], the inhibition at 50 µM in the experiment with Phomopsis obscurans [5] and with Phomopsis obscurans [15] was greater than 80% throughout. The “growth inhibition (GI)” value (in the experiment with Colletotrichum acutatum; in [6]; with Diaporthe ampelina; in the experiment on Colletotrichum fragariae; with Phomopsis obscurans [7]; with Fusarium oxysporum) was “Active” each time.

For the compound `COc1ccc([C@H]2OC[C@H]3[C@@H]2CO[C@@H]3c2ccc(OC)c(OC)c2)cc1OC` [(+)-EUDESMIN], the Activity in the experiment on Planktothrix agardhii [1] was greater than 100 µM; in the experiment with Planktothrix perornata [3], 10 µM; with Planktothrix perornata [4], greater than 100 µM; in experiment [9], greater than 100 µM; in experiment [10], 100 µM; with Pseudanabaena sp. [12], 100 µM. The Activity is 100 µM in the experiment on Pseudanabaena sp. [13] and greater than 100 µM with Planktothrix agardhii [14]. Besides, the inhibition at 50 µM in the experiment with Phomopsis obscurans [5] and in the experiment on Phomopsis obscurans [15] was greater than 80% in each case. Further, the “growth inhibition (GI)” value (in the experiment on Colletotrichum acutatum; in experiment [6]; in the experiment on Diaporthe ampelina; with Colletotrichum fragariae; in the experiment on Phomopsis obscurans [7]; in the experiment on Fusarium oxysporum) was “Active” each time.
